Results published in paper PMC9054602 (RSC Advances, 2020).

Experiments:
[1] = test system: PRRSV CH-1a strain; assay: Antiviral activity by IFA, PRRSV CH-1a in MARC-145 cells; format: cell-based; conditions: Porcine reproductive and respiratory syndrome virus, MARC145
Outline: (§1)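 MARC-145 monolayers infected at 0.05 MOI for 2 h at 37 °C. Inoculum removed and fresh medium with serial compound concentrations added. Cells then fixed in 4% paraformaldehyde, permeabilized with Triton X-100, blocked with BSA and stained for N protein (mAb 4A5, 1:400, 4 °C overnight), with Alexa 568 secondary and DAPI. Red and blue ODs digitized; protection % derived against DMSO wells. EC50 by nonlinear regression; three independent experiments.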

[2] = test system: PRRSV NADC30-like strain; assay: Antiviral activity by IFA, PRRSV NADC30-like in MARC-145 cells; format: cell-based; conditions: Porcine reproductive and respiratory syndrome virus, MARC145
Outline: as §1

[3] = test system: PRRSV GD-XH strain; assay: Antiviral activity by indirect immunofluorescence assay; format: cell-based, porcine reproductive and respiratory syndrome virus; conditions: MARC-145 cells; for EC50: Porcine reproductive and respiratory syndrome virus, MARC145, PRRSV GD-XH (0.05 MOI), IFA at 48 hpi; for Selectivity index (SI): ratio of CC50 to EC50, PRRSV GD-XH
[4] = test system: PRRSV VR2332 strain; assay: Antiviral activity by IFA, PRRSV VR2332 in MARC-145 cells; format: cell-based; conditions: Porcine reproductive and respiratory syndrome virus, MARC145
Outline: as §1

Q: Which results are given for `NC(=O)c1ncn([C@@H]2O[C@H](CO)[C@@H](O)[C@H]2O)n1` [Ribavirin]?
A: EC50 [1]: 31.5 ± 2.8 µM; EC50 [2]: 16.8 ± 2.1 µM; EC50 [3]: 23.7 ± 3.1 µM; Selectivity index (SI) [3]: >27; EC50 [4]: 22.3 ± 3.1 µM

Q: `C[C@H]1[C@H](C)CC[C@]2(C(=O)O)CC[C@]3(C)C(=CC[C@@H]4[C@@]5(C)CC[C@H](O)C(C)(C)[C@@H]5CC[C@]43C)[C@H]12` [UA, Ursolic acid] was tested. Which EC50 [1] did it give?
A: 11.3 ± 0.78 µM

Q: What about the EC50 [2] of the same compound?
A: 5.03 ± 0.35 µM

Q: What about the EC50 [3] of the same compound?
A: 8.03 ± 0.93 µM

Q: What about the “Selectivity index (SI)” value [3] of the same compound?
A: 8.1

Q: What about the EC50 [4] of the same compound?
A: 5.66 ± 0.52 µM
